Results published in ChEMBL document CHEMBL1125244, “4',5'-unsaturated 5'-halogenated nucleosides. Mechanism-based and competitive inhibitors of S-adenosyl-L-homocysteine hydrolase” (J Med Chem, 1991).
Values after ≈ are worked out from the molar mass of the structure shown.

Columns and labels:
Adenosylhomocysteinase [1] = biological target: T1, Adenosylhomocysteinase (Mus musculus, UniProt P50247); experiment: Activity determined in mouse liver S-adenosyl-L-homocysteine hydrolase and expressed as KI values; NA= not applicable
How it was run: (§1)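 Partially purified mouse liver enzyme (38–55% ammonium sulfate fraction, stored at –70 °C), assayed in the synthetic direction. The mix held […] potassium phosphate, 2 mM 2-mercaptoethanol, 0.1 mM adenosine plus [³H]adenosine, 10 mM DL-homocysteine and 1.0 μM 2-deoxycoformycin, run 10–20 min at 37 °C. [³H]SAH was separated on Cellex-P and counted. Time-dependent inactivation constants came from the Kitz–Wilson method.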

[2] = system: Moloney murine leukemia virus; experiment: Antiretroviral activity in the XC-plaque assay using Moloney leukemia virus (MoLV) as a model for human immunodeficiency virus (HIV).; type: functional, organism-based
Adenosylhomocysteinase [3] = biological target: T2, Adenosylhomocysteinase (Rattus norvegicus, UniProt P10760); experiment: Activity determined in rat liver S-adenosyl-L-homocysteine hydrolase and expressed as KI values; NA= not applicable
T2 sequence (P10760 whole entry): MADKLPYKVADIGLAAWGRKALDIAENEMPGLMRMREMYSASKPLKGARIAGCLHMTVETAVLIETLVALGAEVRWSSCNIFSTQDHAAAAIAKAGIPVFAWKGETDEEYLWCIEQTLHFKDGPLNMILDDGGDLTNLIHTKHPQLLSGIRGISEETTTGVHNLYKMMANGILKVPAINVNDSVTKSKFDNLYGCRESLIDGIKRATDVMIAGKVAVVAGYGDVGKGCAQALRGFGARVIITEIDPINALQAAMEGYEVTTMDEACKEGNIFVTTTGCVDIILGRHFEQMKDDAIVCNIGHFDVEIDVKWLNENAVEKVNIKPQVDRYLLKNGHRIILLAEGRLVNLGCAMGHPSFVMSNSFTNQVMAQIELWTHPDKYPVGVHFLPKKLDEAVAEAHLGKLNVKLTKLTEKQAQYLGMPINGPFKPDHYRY

Adenosylhomocysteinase [4] = biological target: T2, Adenosylhomocysteinase; experiment: Activity determined in rat liver S-adenosyl-L-homocysteine hydrolase and expressed as Kinactivator values; NA= not applicable
Adenosylhomocysteinase [5] = biological target: T2, Adenosylhomocysteinase; experiment: Activity determined in rat liver S-Adenosyl-homocysteine hydrolase and expressed as KI values; NA= not applicable
Adenosylhomocysteinase [6] = biological target: T2, Adenosylhomocysteinase; experiment: Competitive inhibitory activity against rat liver S-Adenosyl-homocysteine hydrolase
Adenosylhomocysteinase [7] = biological target: T1, Adenosylhomocysteinase; experiment: Activity determined in mouse liver S-Adenosyl-homocysteine hydrolase and expressed as KI values; NA= not applicable
Adenosylhomocysteinase [8] = biological target: T2, Adenosylhomocysteinase; experiment: Activity determined in rat liver S-adenosyl-L-homocysteine hydrolase and expressed as Kinactivator values.
[9] = biological target: T3, Adenosylhomocysteinase (Rattus norvegicus) (UniProt P10760)
T3 sequence (whole entry): T2 sequence (P10760 whole entry)

Adenosylhomocysteinase [10] = biological target: T1, Adenosylhomocysteinase; experiment: Activity determined in mouse liver S-adenosyl-L-homocysteine hydrolase and expressed as KI values.
Adenosylhomocysteinase [11] = biological target: T2, Adenosylhomocysteinase; experiment: (§2) Activity determined in rat liver S-adenosyl-L-homocysteine hydrolase and expressed as KI values.
[12] = biological target: Adenosylhomocysteinase (Mus musculus) (UniProt P50247)
Adenosylhomocysteinase [13] = biological target: T1, Adenosylhomocysteinase; experiment: Activity determined in mouse liver S-Adenosyl-L-homocysteine (SAH) Hydrolase and expressed as KI values; NA= not applicable; how it was run: as §1
Adenosylhomocysteinase [14] = biological target: T2, Adenosylhomocysteinase; experiment: Activity determined in rat liver S-Adenosyl-L-homocysteine (SAH) Hydrolase and expressed as KI values; NA= not applicable
Adenosylhomocysteinase [15] = biological target: T2, Adenosylhomocysteinase; experiment: Time-dependent inhibitory activity against rat liver S-adenosyl-L-homocysteine hydrolase
[16] = biological target: T3, Adenosylhomocysteinase (Rattus norvegicus); experiment: as §2

Adenosylhomocysteinase (Mus musculus), sequence (P50247 2-432 limits assumed): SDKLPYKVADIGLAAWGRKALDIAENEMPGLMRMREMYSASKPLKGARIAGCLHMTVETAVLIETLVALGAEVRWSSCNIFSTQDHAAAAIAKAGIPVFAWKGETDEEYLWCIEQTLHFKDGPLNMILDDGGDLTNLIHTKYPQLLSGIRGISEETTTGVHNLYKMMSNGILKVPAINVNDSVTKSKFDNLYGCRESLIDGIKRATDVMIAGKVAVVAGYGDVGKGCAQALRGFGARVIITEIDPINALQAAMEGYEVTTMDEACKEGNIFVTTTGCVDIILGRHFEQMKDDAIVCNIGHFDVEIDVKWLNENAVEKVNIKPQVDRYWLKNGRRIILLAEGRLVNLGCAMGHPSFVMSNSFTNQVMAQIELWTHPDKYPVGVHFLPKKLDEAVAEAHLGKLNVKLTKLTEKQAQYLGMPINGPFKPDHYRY
T1 sequence (P50247 whole entry): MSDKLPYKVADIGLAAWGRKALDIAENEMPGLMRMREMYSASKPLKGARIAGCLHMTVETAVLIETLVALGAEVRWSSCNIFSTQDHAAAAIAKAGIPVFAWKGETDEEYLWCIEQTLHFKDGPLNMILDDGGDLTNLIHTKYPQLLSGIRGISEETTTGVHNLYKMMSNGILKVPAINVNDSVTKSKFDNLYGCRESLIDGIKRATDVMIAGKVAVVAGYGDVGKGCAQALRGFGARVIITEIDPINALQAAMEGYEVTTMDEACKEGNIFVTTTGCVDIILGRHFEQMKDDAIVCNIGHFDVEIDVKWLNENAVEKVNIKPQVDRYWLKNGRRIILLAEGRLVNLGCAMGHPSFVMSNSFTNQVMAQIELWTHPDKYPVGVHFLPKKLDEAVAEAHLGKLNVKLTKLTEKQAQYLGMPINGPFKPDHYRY

In the case of Nc1ncnc2c1ncn2[C@H]1C[C@H](O)/C(=C/F)O1, the Ki (Adenosylhomocysteinase [1]) is reported as “Not Active”, the IC50 [2] is reported as 10 µg/mL (≈ 39.8 µM) and the Ki (Adenosylhomocysteinase [3]) is reported as “Not Active”. The Ki (Adenosylhomocysteinase [4]) was 150 µM.

Nc1ncnc2c1ncn2[C@@H]1O/C(=C(\F)Cl)[C@@H](O)[C@H]1O was tested, and the Ki (Adenosylhomocysteinase [1]) was “Not Active”, the IC50 [2] was 1.3 µg/mL (≈ 4.31 µM) and the Ki (Adenosylhomocysteinase [3]) was “Not Active”. For the same compound, the Ki (Adenosylhomocysteinase [4]) was 3 µM.

For Nc1ncnc2c1ncn2[C@@H]1O/C(=C(/F)Cl)[C@@H](O)[C@H]1O, the Ki (Adenosylhomocysteinase [5]) was “Not Active”, the Ki (Adenosylhomocysteinase [6]) was 1.5 µM and the IC50 [2] was 0.1 µg/mL (≈ 0.331 µM). The Ki (Adenosylhomocysteinase [7]) was “Not Active”.

Nc1ncnc2c1ncn2[C@@H]1O/C(=C\F)[C@@H](O)[C@@H]1O was tested, and the Ki (Adenosylhomocysteinase [5]) was “Not Active”, the Ki (Adenosylhomocysteinase [6]) was 11 µM and the IC50 [2] was 1.2 µg/mL (≈ 4.49 µM). For the same compound, the Ki (Adenosylhomocysteinase [7]) was “Not Active”.

Nc1ncnc2c1ncn2[C@@H]1O/C(=C\F)[C@@H](O)[C@H]1O was tested, and the Ki (Adenosylhomocysteinase [8]) was “Not Active”, the K inact [9] was 0.8 min⁻¹ and the IC50 [2] was 0.05 µg/mL (≈ 0.187 µM). It also gave a Ki (Adenosylhomocysteinase [10]) of 0.55 µM, a Ki (Adenosylhomocysteinase [11]) of 6.5 µM and a K inact [12] of 0.28 min⁻¹.

For Nc1ncnc2c1ncn2[C@@H]1O/C(=C/F)[C@@H](O)[C@@H]1O, the Ki (Adenosylhomocysteinase [5]) was “Not Active”, the Ki (Adenosylhomocysteinase [6]) was 3.2 µM and the IC50 [2] was 4.4 µg/mL (≈ 16.5 µM). For the same compound, the Ki (Adenosylhomocysteinase [7]) was “Not Active”.

With Nc1ncnc2c1ncn2[C@@H]1O/C(=C/F)[C@@H](O)[C@H]1O the Ki (Adenosylhomocysteinase [8]) was “Not Active”, the K inact [9] was 0.14 min⁻¹ and the IC50 [2] was 0.25 µg/mL (≈ 0.936 µM). It also gave a Ki (Adenosylhomocysteinase [10]) of 1.04 µM, a Ki (Adenosylhomocysteinase [11]) of 2.4 µM and a K inact [12] of 0.23 min⁻¹.

For Nc1ncnc2c1ncn2[C@H]1C[C@H](O)/C(=C\F)O1, the Ki (Adenosylhomocysteinase [13]) was “Not Active” and the Ki (Adenosylhomocysteinase [14]) was “Not Active”.

With Nc1ncnc2c1ncn2[C@@H]1O/C(=C\Cl)[C@@H](O)[C@H]1O the Ki (Adenosylhomocysteinase [1]) was “Not Active”, the IC50 [2] was 3.3 µg/mL (≈ 11.6 µM) and the Ki (Adenosylhomocysteinase [3]) was “Not Active”. For the same compound, the Ki (Adenosylhomocysteinase [4]) was 1.6 µM.

Nc1ncnc2c1ncn2C1O[C@H](C(F)F)[C@@H](O)[C@H]1O (stereo partly specified) gave a Ki (Adenosylhomocysteinase [15]) of 9.7 µM, a Ki (Adenosylhomocysteinase [8]; read-out: Ki) of 9.7 µM and an IC50 [2] of 0.8 µg/mL (≈ 2.79 µM). For the same compound, the Ki (Adenosylhomocysteinase [10]) was 10 µM, the K inact [12] was 0.6 min⁻¹ and the K inact [16] was 0.04 min⁻¹.

Compound Nc1ncnc2c1ncn2[C@@H]1O[C@H](CO)[C@@H](O)[C@@H]1O [VIDARABINE] has an IC50 [2] of 1 µg/mL (≈ 3.74 µM) and a Ki (Adenosylhomocysteinase [10]) of 30 µM.
